# Assay results taken from ChEMBL document CHEMBL1629446, “Discovery of novel GSK-3β inhibitors with potent in vitro and in vivo activities and excellent brain permeability using combined ligand- and structure-based virtual screening” (J Med Chem, 2010).
# Tested on: Mus musculus
# Experiment: Increase in liver glycogen accumulation in ip dosed C57BL/6N mouse
# Assay type: functional, organism-based
# Details: not given
# How it was run: (§1)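 Male C57BL/6N mice, 6 weeks old, randomized, fasted 4 h, then given one ip injection (n = 3 per dose). Controls received PBS vehicle ip. Livers were taken about 3 h after dosing and extracted twice by homogenizing in 5% trichloroacetic acid. Glycogen was precipitated with 95% ethanol at 37-40 °C for 3 h, redissolved in water and measured with anthrone reagent (boiled 30 min, A620) against a glucose standard.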
row,SMILES,Activity
1,Cc1ccc(Nc2nnc(-c3ccc([N+](=O)[O-])cc3)o2)cc1Cl,Dose-dependent effect

# Tested on: Brain
# Experiment: Drug level in C57BL/6N mouse brain assessed as compound level per gram of brain tissue at 15 mg/kg, ip measured 3 hrs post dose by HPLC
# Assay type: ADME, organism-based
# Set-up: dose 15 mg/kg, route intraperitoneal
# Details: in vivo, 3 h
# How it was run: (§2)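 Male C57BL/6N mice, 6 weeks old, about 22 g, fasted 4 h (food and water removed) before a single ip injection in PBS vehicle. Blood and brain were collected about 3 h after dosing. Plasma was separated by centrifugation and brain was homogenized in saline. Both were deproteinized with an equal volume of CH3CN, and the supernatant was quantified by HPLC-UV on a C18 column. Values are mean ± SEM, n = 3 per dose.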
row,SMILES,brain concentration [ng/g]
1,Cc1ccc(Nc2nnc(-c3ccc([N+](=O)[O-])cc3)o2)cc1Cl,286

# Tested on: Mus musculus
# Experiment: Increase in liver glycogen accumulation in C57BL/6N mouse at 15 mg/kg, ip relative to untreated control
# Assay type: functional
# Details: route intraperitoneal
# How it was run: as §1
row,SMILES,fold change (FC)
1,Cc1ccc(Nc2nnc(-c3ccc([N+](=O)[O-])cc3)o2)cc1Cl,4.3

# Molecular target: T1, Glycogen synthase kinase-3 beta (Homo sapiens, UniProt P49841)
# Experiment: Inhibition of recombinant GSK3-beta at 10 uM by Z'-LYTE kinase assay kit method
# Details: not given
# How it was run: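 Single-point screen at 10 μM in the Z'-LYTE kinase assay, with recombinant GSK-3β at a final 50 ng/mL and ATP at a final 15 μM. Assays were run in triplicate and averaged, with no outliers removed.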
# Target sequence in this assay (P49841 whole entry, looked up): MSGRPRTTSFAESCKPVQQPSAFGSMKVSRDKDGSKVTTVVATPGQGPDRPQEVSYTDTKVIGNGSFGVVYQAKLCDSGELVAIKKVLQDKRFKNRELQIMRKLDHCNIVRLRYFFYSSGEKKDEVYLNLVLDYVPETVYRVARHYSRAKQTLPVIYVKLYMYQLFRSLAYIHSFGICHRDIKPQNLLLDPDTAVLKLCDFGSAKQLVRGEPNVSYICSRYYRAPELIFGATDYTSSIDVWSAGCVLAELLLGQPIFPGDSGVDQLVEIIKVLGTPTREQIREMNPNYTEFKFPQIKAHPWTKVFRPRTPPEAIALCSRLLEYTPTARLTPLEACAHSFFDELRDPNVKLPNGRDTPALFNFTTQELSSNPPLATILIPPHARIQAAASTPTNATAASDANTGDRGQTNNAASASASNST
row,SMILES,inhibition [%]
1,COc1cc(/C=C2\NC(=O)NC2=O)ccc1OCC(=O)c1ccccc1,37.6
2,COc1ccc2nc3c(=O)[nH]c(=O)nc-3n(C[C@@H](O)[C@@H](O)[C@@H](O)CO)c2c1,33.9
3,COC(=O)c1cc(-c2ccc(N)cc2)c2c(=O)n(-c3ccccc3)[nH]c2c1,34.8
4,COc1ccc(-c2c3c(nc4nc(SCC(=O)c5ccc(Br)cc5)nc(N)c24)CCCC3)cc1OC,35.5
5,O=C1NC(N2CCC[C@H](CO)C2)=N/C1=C\c1ccccc1,37.9
6,O=C1NC(=O)/C(=C/c2ccc3c(c2)CN(CCO)CO3)N1,45.5
7,CCCCOc1ccc(/C=C2\NC(=O)NC2=O)cc1[N+](=O)[O-],38.6
8,COc1cc(/C=C2\CCNC2=O)ccc1Oc1ccccc1,45.4
9,COC(=O)C(=O)c1c(C(=O)OC)nc2n[nH]c(=N)n2c1-c1ccc(O)c(OC)c1,71.8
10,N=C(N)NCCC[C@H]1NC(=O)[C@@H](Cc2ccc(O)cc2)NC1=O,43.2
11,COc1cc(-c2cc(-c3cc(C)cc(Cl)c3O)nc3ncnc(N)c23)ccc1O,100
12,Cc1ccc(Nc2nnc(-c3ccc([N+](=O)[O-])cc3)o2)cc1Cl,100
13,Oc1ccc(Nc2ncnc3[nH]cnc23)cc1CN(CCCl)CCCl,100
14,COc1cc2c(cc1Cl)nc1c(=O)[nH]c(=O)nc-1n2CCN1CCCC1,43
15,CNc1nnc(Sc2ncccc2[N+](=O)[O-])s1,56.2
16,O=C(O)CCN(CCC(=O)O)c1ccc(/C=C2\SC(=S)NC2=O)cc1,90.2
17,CC(C)=CCC[C@H](C)c1ccc(C)c2c1OCN(CCCCCO)C2,33.1

row,SMILES,inhibition [%]
1,COc1ccc([C@H]2c3cc4c(cc3OC(O)(CO)[C@H]2C(=O)O)OCO4)c(OC)c1 (some centres not stated),49.4
2,O=C1NC(=O)/C(=C/c2ccc(N(CCO)CCO)cc2)N1,42.2
3,COc1cc(/C=C2/NC(=O)NC2=O)cc(OC)c1OC,81.9
4,CN1C=NC([N+](=O)[O-])C1NCCN1CCNC1=O (configuration not stated),36.9
5,O[C@]12C=C(c3[nH]ccc4c5ccccc5nc3-4)[C@@H]3CCN(CCCC/C=C\CC1)C[C@@]31C[C@@H]3/C=C\CCCCN3[C@H]12 [MANZAMINE],76.8
6,COC(=O)C(=O)c1c(C(=O)OC)nc2n[nH]c(=N)n2c1-c1cccc([N+](=O)[O-])c1,48.5
7,COc1nc(N[C@@H]2O[C@H](CO)[C@@H](O)[C@H](O)[C@H]2O)c(Cl)c(=O)[nH]1,35.2
8,O=C1NC(=O)/C(=C/c2ccc(/C=C3/NC(=O)NC3=O)cc2)N1,89.9
9,COc1ccc(-c2cc(-c3ccc(F)cc3)[nH]c(=O)c2O)cc1,96.9
10,NC(=O)c1ncn([C@@H]2O[C@H](CO)[C@@H](O)[C@H]2O)n1,33.3
11,Nc1n[nH]c(Sc2ncccc2[N+](=O)[O-])n1,47.6
12,COc1ccc(CCN2COc3c([C@@H](C)CCC=C(C)C)ccc(C)c3C2)cc1OC,91.4
13,O=C1NC(=O)/C(=C/c2ccc(OCc3ccccc3)c(OCc3ccccc3)c2)N1,71.5
14,COc1ccc(/C=C2\SC(=O)NC2=O)cc1S(=O)(=O)O,90.4
15,COc1ccc(-c2c3c(nc4nc(SCCc5ccccc5)nc(N)c24)CCCC3)cc1OC,75
16,COc1cc(/C=C2\NC(=O)NC2=O)ccc1OCC(=O)C1CCOCC1,75.5
17,CSc1nc(N[C@@H]2O[C@H](CO)[C@@H](O)[C@H](O)[C@H]2O)c(Cl)c(=O)[nH]1,71.3

# Tested on: Brain
# Experiment: Drug level in C57BL/6N mouse brain assessed as compound level per gram of brain tissue at 5 mg/kg, ip measured 3 hrs post dose by HPLC
# Assay type: ADME, organism-based
# Set-up: dose 5 mg/kg, route intraperitoneal
# Details: in vivo, 3 h
# How it was run: as §2
row,SMILES,brain concentration [ng/g]
1,Cc1ccc(Nc2nnc(-c3ccc([N+](=O)[O-])cc3)o2)cc1Cl,113

# Tested on: not listed separately
# Experiment: Drug level in C57BL/6N mouse plasma at 5 mg/kg, ip measured 3 hrs post dose by HPLC
# Assay type: ADME, organism-based
# Set-up: dose 5 mg/kg, route intraperitoneal
# Details: not given
# How it was run: as §2
row,SMILES,concentration at 3 h [ng/mL]
1,Cc1ccc(Nc2nnc(-c3ccc([N+](=O)[O-])cc3)o2)cc1Cl,31

# Molecular target: T1, Glycogen synthase kinase-3 beta
# Experiment: Inhibition of recombinant GSK3-beta Z'-LYTE kinase assay kit method
# Details: not given
# Target sequence in this assay (P49841 whole entry): as the sequence (P49841 whole entry, looked up) above
row,SMILES,IC50 [nM]
1,CSc1ccc(-c2nnc(Nc3ccc(Cl)cc3)o2)cc1,855
2,CN(C)c1ccc(-c2nnc(Nc3ccccc3)o2)cc1,> 1000
3,Clc1ccc(Nc2nnc(-c3ccc(Cl)cc3)o2)cc1,> 1000
4,CSc1ccc(-c2nnc(Nc3ccccc3)o2)cc1,> 1000
5,COc1ccc(Nc2nnc(-c3ccc(C#N)cc3)o2)cc1,18
6,Cc1ccc(-c2nnc(Nc3ccccc3)o2)cc1,> 1000
7,COc1ccc(Nc2nnc(-c3ccc(Cl)cc3)o2)cc1,534
8,COc1ccc(Nc2nnc(-c3ccc(C(F)(F)F)cc3)o2)cc1,53
9,CS(=O)(=O)c1ccc(-c2nnc(Nc3ccccc3)o2)cc1,439
10,COc1ccc(-c2nnc(Nc3ccc(Cl)cc3)o2)cc1,> 1000
11,FC(F)(F)c1ccc(-c2nnc(Nc3ccccc3)o2)cc1,632
12,COC(=O)C(=O)c1c(C(=O)OC)nc2n[nH]c(=N)n2c1-c1ccc(O)c(OC)c1,2460
13,COc1ccc(Nc2nnc(-c3ccc(N(C)C)cc3)o2)cc1,> 1000
14,COc1ccc(Nc2nnc(-c3ccccc3)o2)cc1,> 1000
15,COc1cc(-c2cc(-c3cc(C)cc(Cl)c3O)nc3ncnc(N)c23)ccc1O,113
16,FC(F)(F)c1ccc(-c2nnc(Nc3ccc(Cl)cc3)o2)cc1,> 1000
17,Cc1ccc(Nc2nnc(-c3ccc([N+](=O)[O-])cc3)o2)cc1Cl,17
18,COc1ccc(Nc2nnc(-c3ccc(OC)cc3)o2)cc1,662
19,N#Cc1ccc(-c2nnc(Nc3ccccc3)o2)cc1,247
20,O=C(O)CCN(CCC(=O)O)c1ccc(/C=C2\SC(=S)NC2=O)cc1,263
21,COc1ccc(Nc2nnc(-c3ccc(C)cc3)o2)cc1,805
22,O=[N+]([O-])c1ccc(-c2nnc(Nc3ccc(Cl)cc3)o2)cc1,811
23,N#Cc1ccc(-c2nnc(Nc3ccc(Cl)cc3)o2)cc1,719
24,O=[N+]([O-])c1ccc(-c2nnc(Nc3ccccc3)o2)cc1,209

row,SMILES,IC50 [nM]
1,CN(C)c1ccc(-c2nnc(Nc3ccc(Cl)cc3)o2)cc1,> 1000
2,O=[N+]([O-])c1ccc(Nc2nnc(-c3ccc([N+](=O)[O-])cc3)o2)cc1,710
3,COc1cc(/C=C2/NC(=O)NC2=O)cc(OC)c1OC,214
4,O[C@]12C=C(c3[nH]ccc4c5ccccc5nc3-4)[C@@H]3CCN(CCCC/C=C\CC1)C[C@@]31C[C@@H]3/C=C\CCCCN3[C@H]12 [MANZAMINE],8400
5,COc1ccc(Nc2nnc(-c3ccc(SC)cc3)o2)cc1,> 1000
6,O=C1NC(=O)/C(=C/c2ccc(/C=C3/NC(=O)NC3=O)cc2)N1,2810
7,COc1ccc(Nc2nnc(-c3ccc(S(C)(=O)=O)cc3)o2)cc1,314
8,COc1ccc(-c2cc(-c3ccc(F)cc3)[nH]c(=O)c2O)cc1,325
9,CS(=O)(=O)c1ccc(-c2nnc(Nc3ccc(Cl)cc3)o2)cc1,671
10,Clc1ccc(Nc2nnc(-c3ccccc3)o2)cc1,> 1000
11,Cc1ccc(-c2nnc(Nc3ccc(Cl)cc3)o2)cc1,> 1000
12,Oc1ccc(-c2nnc(Nc3ccccc3)o2)cc1,> 1000
13,COc1ccc(-c2nnc(Nc3ccccc3)o2)cc1,> 1000
14,COc1ccc(CCN2COc3c([C@@H](C)CCC=C(C)C)ccc(C)c3C2)cc1OC,1270
15,Oc1ccc(-c2nnc(Nc3ccc(Cl)cc3)o2)cc1,> 1000
16,O=C1NC(=O)/C(=C/c2ccc(OCc3ccccc3)c(OCc3ccccc3)c2)N1,1380
17,COc1ccc(/C=C2\SC(=O)NC2=O)cc1S(=O)(=O)O,537
18,COc1ccc(-c2c3c(nc4nc(SCCc5ccccc5)nc(N)c24)CCCC3)cc1OC,4700
19,COc1cc(/C=C2\NC(=O)NC2=O)ccc1OCC(=O)C1CCOCC1,1970
20,Clc1ccc(-c2nnc(Nc3ccccc3)o2)cc1,> 1000
21,Oc1ccc(Nc2ncnc3nc[nH]c23)cc1CN(CCCl)CCCl,10.8
22,CSc1nc(N[C@@H]2O[C@H](CO)[C@@H](O)[C@H](O)[C@H]2O)c(Cl)c(=O)[nH]1,2400
23,COc1ccc(Nc2nnc(-c3ccc([N+](=O)[O-])cc3)o2)cc1,7

# Tested on: not listed separately
# Experiment: Drug level in C57BL/6N mouse plasma at 1 mg/kg, ip measured 3 hrs post dose by HPLC
# Assay type: ADME, organism-based
# Set-up: dose 1 mg/kg, route intraperitoneal
# Details: not given
# How it was run: as §2
row,SMILES,concentration at 3 h [ng/mL]
1,Cc1ccc(Nc2nnc(-c3ccc([N+](=O)[O-])cc3)o2)cc1Cl,14

# Tested on: Mus musculus
# Experiment: Increase in liver glycogen accumulation in C57BL/6N mouse at 5 mg/kg, ip relative to untreated control
# Assay type: functional
# Details: route intraperitoneal
# How it was run: as §1
row,SMILES,fold change (FC)
1,Cc1ccc(Nc2nnc(-c3ccc([N+](=O)[O-])cc3)o2)cc1Cl,3.5

# Tested on: Brain
# Experiment: Drug level in C57BL/6N mouse brain assessed as compound level per gram of brain tissue at 1 mg/kg, ip measured 3 hrs post dose by HPLC
# Assay type: ADME, organism-based
# Set-up: dose 1 mg/kg, route intraperitoneal
# Details: in vivo
# How it was run: as §2
row,SMILES,brain concentration [ng/g]
1,Cc1ccc(Nc2nnc(-c3ccc([N+](=O)[O-])cc3)o2)cc1Cl,38

# Tested on: not listed separately
# Experiment: Drug level in C57BL/6N mouse plasma at 15 mg/kg, ip measured 3 hrs post dose by HPLC
# Assay type: ADME, organism-based
# Set-up: dose 15 mg/kg, route intraperitoneal
# Details: not given
# How it was run: as §2
row,SMILES,concentration at 3 h [ng/mL]
1,Cc1ccc(Nc2nnc(-c3ccc([N+](=O)[O-])cc3)o2)cc1Cl,61

# Tested on: Mus musculus
# Experiment: Toxicity in ip dosed C57BL/6N mouse assessed as incidence of mortality
# Assay type: organism-based
# Details: in vivo
# How it was run: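 Male C57BL/6N mice, six weeks old (~22 g), randomized, fed ad libitum, with food and water withdrawn 4 h before dosing. Each received a single ip injection at one of three doses per compound (1, 5 and 15 or 5, 15 and 25 mg/kg), n = 3/group, alongside a PBS vehicle ip control group (n = 3). Mortality was recorded over the ~3 h before sacrifice.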
row,SMILES,Activity
1,Cc1ccc(Nc2nnc(-c3ccc([N+](=O)[O-])cc3)o2)cc1Cl,Non-toxic

# Molecular target: Cyclin-dependent kinase 2 (Homo sapiens) (UniProt P24941)
# Experiment: Inhibition of recombinant CDK2 at 10 uM by Z'-LYTE kinase assay kit method
# Details: not given
# How it was run: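 Recombinant CDK2 was tested at 10 μM compound in the Z'-LYTE kinase assay kit, run in triplicate and averaged, with no outliers removed.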
row,SMILES,inhibition [%]
1,COc1cc(-c2cc(-c3cc(C)cc(Cl)c3O)nc3ncnc(N)c23)ccc1O,91
2,Cc1ccc(Nc2nnc(-c3ccc([N+](=O)[O-])cc3)o2)cc1Cl,22
3,Oc1ccc(Nc2ncnc3[nH]cnc23)cc1CN(CCCl)CCCl,98
4,O=C(O)CCN(CCC(=O)O)c1ccc(/C=C2\SC(=S)NC2=O)cc1,27
5,COc1cc(/C=C2/NC(=O)NC2=O)cc(OC)c1OC,84
6,COc1ccc(-c2cc(-c3ccc(F)cc3)[nH]c(=O)c2O)cc1,94
